In data set [1] the target is T1, Corticotropin-releasing factor receptor 1 (Homo sapiens, UniProt P34998).
T1 sequence (P34998 whole entry): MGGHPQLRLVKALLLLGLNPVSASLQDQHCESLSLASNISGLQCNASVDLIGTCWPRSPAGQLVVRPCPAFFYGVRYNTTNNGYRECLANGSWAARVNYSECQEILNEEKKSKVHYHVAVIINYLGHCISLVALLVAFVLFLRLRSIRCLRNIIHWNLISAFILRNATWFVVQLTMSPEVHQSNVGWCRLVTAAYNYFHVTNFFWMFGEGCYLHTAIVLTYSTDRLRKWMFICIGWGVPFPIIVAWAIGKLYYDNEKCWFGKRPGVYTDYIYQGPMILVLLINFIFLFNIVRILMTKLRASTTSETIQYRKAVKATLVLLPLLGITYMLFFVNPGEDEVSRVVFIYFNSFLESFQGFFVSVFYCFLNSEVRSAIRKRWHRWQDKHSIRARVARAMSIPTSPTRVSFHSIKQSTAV
The experiment in a line: Binding affinity for corticotropin-releasing factor-1 expressed in […] cells. Format: cell-based. In a few lines:
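Cloned human CRF1 receptor expressed in […] cells. Radiolabeled sauvagine used as ligand. Ki derived from dose–response curves over 1 nM to 10 μM. Values are the mean of three or more independent determinations.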

Data set [2] can be described thus: Volume distribution in rat was determined upon intravenous administration. Conditions: in vivo.
Data set [3] is described as follows: Oral bioavailability in Rat upon oral administration. Conditions: in vivo. The format is ADME, organism-based. In a few lines: (§1)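 Male Sprague-Dawley rats given 10 mg/kg intravenously or orally. Plasma clearance, volume of distribution and terminal half-life taken from the iv arm. Plasma and brain Cmax taken after oral dosing. Oral bioavailability estimated. Brain exposure relative to plasma based on AUC (0–6 h).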

A short description of data set [4]: Plasma clearance in rat was determined upon i.v. administration. Format: ADME, organism-based. Conditions: iv. The procedure, abridged: as §1
The nature of data set [5]: Concentration maximum in plasma of rat was determined after 1 h upon oral administration. The format is ADME, organism-based. Also on record: route oral. The procedure, abridged:
as §1

The nature of data set [6]: Terminal half life in rat was determined upon intravenous administration. The note with it: in vivo.
The target of data set [7] is T1, Corticotropin-releasing factor receptor 1. The experiment in a line: Inhibition of CRF stimulated cAMP production in CHO cells expressing CRF1 receptor. The format is functional, cell-based.
Data set [8] can be described thus: Concentration maximum in brain of rat was determined after 1 hr upon oral administration. The format is ADME, organism-based. Also on record: route oral. The procedure, abridged: as §1
Data set [9] is described as follows: Terminal half life in rat was determined upon oral administration. The format is ADME, organism-based. The note with it: in vivo.

Molecules are shown by their SMILES.

For orientation: Ki means a measure of affinity in units of concentration, obtained from inhibition or displacement. Read a low Ki as a stronger hold on the target. Compound `CCCC(CCC)N1CCn2nc(-c3ccc(Cl)cc3Cl)c3nc(C)cc1c32` displayed a Ki in data set [1] of 4.5 nM.

As for `CCCC(CCC)N1CCn2c(=O)n(-c3ccc(C(F)(F)F)cc3)c3nc(C)cc1c32`, in data set [1], the Ki turned out to be 17 nM.

In turn, `CCCC(CCC)N1CCn2c(=O)n(-c3ccc(Cl)cc3Cl)c3nc(C)cc1c32` returned a Ki in data set [1] of 5.1 nM.

Consider `CCCC(CCC)N1CCn2c(=O)n(-c3ccc(C(=O)OC)cc3)c3nc(C)cc1c32`, for which the Ki in [1] came to 920 nM.

Broadly, the Vd is a proportionality between amount in the body and measured concentration, not a real space. A lower Vd goes with little distribution into tissue. As a reminder, the bioavailability is dose-corrected exposure relative to a reference, in per cent. The term clearance denotes the volume of plasma or blood freed of the substance per unit of time. One may read the Cmax as the maximum level reached in the sampled fluid or tissue. Usually half-life stands for the time in which the quantity being followed falls by half. As a reminder, the IC50 is the midpoint of a concentration-inhibition curve. The compound `CCCC(CCC)N1CCn2c(=O)n(-c3ccc(OC)cc3)c3nc(C)cc1c32` showed a Vd in [2] of 7.2 L/kg. Moreover, the bioavailability in data set [3] was 30%. The compound also registered a clearance in data set [4] of 53.4 mL/min/kg. Moreover, the results for the Cmax in [5] and in data set [8] were 356 ng/mL and 1180 ng/g, respectively. Moreover, the half-life in data set [6] turned out to be 1.6 h. Besides, the IC50 in [7] came out at 71 nM. Also, the Ki in data set [1] is 2 nM.

Take `CCC(CC)N1CCn2c(=O)n(-c3ccc(OC)cc3C)c3nc(C)cc1c32`: the affinity in data set [1] corresponds to a Ki of 20 nM.

As for `CCCC(CCC)N1CCn2c(=O)n(-c3ccc(C(C)C)cc3Br)c3nc(C)cc1c32`, the affinity in data set [1] corresponds to a Ki of 1.1 nM.

Compound `CCCC(CCC)N1CCn2c(=O)n(-c3ccc(S(C)(=O)=O)cc3)c3nc(C)cc1c32` yielded a Ki in [1] of 460 nM.

Compound `CCCC(CCC)N1CCn2c(=O)n(-c3ccccc3OC)c3nc(C)cc1c32` showed a Ki in data set [1] of 44 nM.

In data set [1], `CCCC(CCC)N1CCn2c(=O)n(-c3cccc(OC)c3)c3nc(C)cc1c32` gave a Ki of 130 nM.

`CCC(CC)N1CCn2c(=O)n(-c3ccc(C(F)(F)F)cc3)c3nc(C)cc1c32` showed a Ki in data set [1] of 170 nM.

With `CCC(CC)N1CCn2c(=O)n(-c3ccc(OC)cc3)c3nc(C)cc1c32`, the Ki in data set [1] was determined as 8 nM.

`CCCC(CCC)N1CCn2c(=O)n(-c3ccc(OC)nc3)c3nc(C)cc1c32` registered a Ki in data set [1] of 60 nM.

The compound `CCCC(CCC)N1CCn2c(=O)n(-c3ccc(OCC)cc3)c3nc(C)cc1c32` displayed a Ki in data set [1] of 140 nM. Compared with the last compound, the Ki is about 2.3-fold higher.

In the case of `CCCC(CCC)N1CCn2c(=O)n(-c3ccc(Cl)cc3)c3nc(C)cc1c32`, the Ki in data set [1] is 12 nM. Compared with the last compound, the Ki is about 12-fold lower.

Regarding `CCCCN1CCn2c(=O)n(-c3ccc(OC)cc3)c3nc(C)cc1c32`, the Ki in data set [1] came out at 8800 nM.

The compound `COc1ccc(-n2c(=O)n3c4c(cc(C)nc42)N(C(C)C)CC3)cc1` registered a Ki in data set [1] of more than 10000 nM.

Turning to `CCCC(CCC)N1CCn2c(=O)n(-c3ccc(Cl)cn3)c3nc(C)cc1c32`, the affinity in data set [1], expressed as Ki, was 23 nM.

Compound `CCC(CC)N1CCn2c(=O)n(-c3ccc(Cl)cc3)c3nc(C)cc1c32` registered a Ki in data set [1] of 58 nM.

In data set [2], `COCC(COC)Nc1nc(C)nc2c(-c3ccc(Cl)cc3Cl)c(C)nn12` gave a Vd of 22 L/kg. Moreover, in [9], the half-life is 16 h.

In the case of `CCCCN(CC)c1nc(C)nc2c1c(C)cn2-c1c(C)cc(C)cc1C` [CP-154526], in data set [2], the Vd came out at 105 L/kg. This compound also showed a T1/2 in data set [9] of 51 h.
